The record followed here is ChEMBL document CHEMBL5620421, “2,6-Disubstituted 7-(naphthalen-2-ylmethyl)-7H-purines as a new class of potent antitubercular agents inhibiting DprE1” (Eur J Med Chem, 2023).

Converted amounts (≈) assume the structure as drawn. The source made the active and inactive calls. The rule behind the calls is not given here.

The test system of one data set is Escherichia coli. In words: Antibacterial activity against Escherichia coli A1235 assessed as inhibition of bacterial growth at 125 uM incubated for 24 to 48 hrs by microdilution broth method. It counts as functional, organism-based. The settings on record: time 24-48 hrs.
The next data set has as its system Enterococcus faecium. Description: Antibacterial activity against vancomycin-resistant Enterococcus faecium assessed as inhibition of bacterial growth incubated for 24 to 48 hrs by microdilution broth method. Particulars: time 24-48 hrs. The data set is classed as functional, organism-based. An outline of the steps: (§1)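 Clinical isolates, stored at −70 °C, were passaged twice on Mueller-Hinton agar. Broth microdilution in Mueller-Hinton broth, pH 7.4, with twofold serial dilutions. DMSO was at most 1% final. Inoculum 1.5 × 10⁸ CFU/mL suspension. MIC is 95% growth inhibition, read after 24 and 48 h at 36 °C.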

In a further data set the test system is H9c2. Description: Cytotoxicity against rat H9c2 cells assessed as cell viability at 50 uM incubated for 72 hrs by MTT spectrophotometric analysis relative to control. The data set is classed as functional. Particulars: read-out: Activity. In short, it runs like this:
(§2)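 HepG2 or rat H9c2 cells in DMEM with FBS, seeded at 10,000 cells/well. Treated 24 h later for 72 h, with 0.1% DMSO vehicle and 1% Triton X-100 as controls. MTT added (3 mg/mL solution) for 2 h at 37 °C, then cells lysed in isopropanol/0.1 M HCl/5% Triton X-100. Read at 570 nm minus 690 nm. Viability expressed as % of vehicle; IC50 derived where reached. At least four independent experiments.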

In data set [1] the test system is Mycobacterium tuberculosis. Description: Antitubercular activity against Mycobacterium tuberculosis CNCTC My 331/88 (H37Rv) assessed as inhibition of bacterial growth measured after 21 days of incubation by Sulas semisynthetic medium based assay. It counts as functional. Particulars: 504 h, time 21 day. In short, it runs like this: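 Micromethod MIC in Sula's semisynthetic medium. MIC is the lowest concentration inhibiting >99% of the mycobacterial population. Isoniazid was the standard drug.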

For data set [2], the system named is HepG2. Description: Cytotoxicity against human HepG2 cells assessed as cell viability at 50 uM incubated for 72 hrs by MTT spectrophotometric analysis relative to control. Particulars: read-out: Activity. It counts as functional. In short, it runs like this: as §2
Data set [3] relates to Staphylococcus aureus. Description: Antibacterial activity against Staphylococcus aureus C1947 assessed as inhibition of bacterial growth at 125 uM incubated for 24 to 48 hrs by microdilution broth method. It counts as functional, organism-based. Particulars: time 24-48 hrs. (In general: Dilution methods test growth across graded concentrations, often in twofold steps.)
The nature of data set [4]: Intrinsic clearance in human liver microsomes at 3 uM incubated for 5 to 45 min in presence of NADPH by LC-MS analysis. It counts as ADME, Microsome. The settings on record: time 5-45 min, read-out: CLH.
The subject of data set [5] is Staphylococcus aureus. In words: Antibacterial activity against Staphylococcus aureus C1947 assessed as inhibition of bacterial growth incubated for 24 to 48 hrs by microdilution broth method. It counts as functional, organism-based. Particulars: time 24-48 hrs. In short, it runs like this: (§3)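 Clinical isolates kept at –70 °C and subcultured twice on Mueller-Hinton agar, using the second subculture. Broth microdilution in Mueller-Hinton broth at pH 7.4 with two-fold serial compound dilutions and DMSO ≤1% final. Inoculum was 10 μL of a 1.5 × 10⁸ CFU/mL suspension. Incubated at 36 °C ± 1 °C and read at 24 h and 48 h. MIC taken as 95% growth inhibition.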

Data set [6] relates to Mycobacterium tuberculosis. In words: Antimycobacterial activity against XDR clinical isolate Mycobacterium tuberculosis 9449/2007 assessed as inhibition of mycobacterial growth measured after 14 to 21 days of incubation by Sulas semisynthetic medium based assay. It counts as functional. The settings on record: time 14-21 day. An outline of the steps:
(§4)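 Clinical MDR/XDR M. tuberculosis isolates were tested by the Sula's semisynthetic medium micromethod. Compounds in DMSO at 1000 to 0.5 μmol/L, in twofold-type steps. Incubation at 37 °C, read at 14 and 21 days. MIC99 is the lowest concentration inhibiting >99% of growth. Drug resistance or susceptibility of each isolate is to amikacin, clofazimine, gentamicin, ofloxacin, streptomycin and the others listed.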

The test system of data set [7] is Mycobacterium tuberculosis. Description: Antimycobacterial activity against MDR clinical isolate Mycobacterium tuberculosis 9449/2007 assessed as inhibition of mycobacterial growth measured after 14 to 21 days of incubation by Sulas semisynthetic medium based assay. The data set is classed as functional. Particulars: time 14-21 day. An outline of the steps: as §4

Data set [8] concerns HepG2. In words: Cytotoxicity against human HepG2 cells assessed as cell viability incubated for 72 hrs by MTT spectrophotometric analysis. It counts as functional, cell-based. The settings on record: HepG2, 72 h. In short, it runs like this:
as §2

In data set [9] the test system is Mycobacterium tuberculosis. Description: Antimycobacterial activity against XDR clinical isolate Mycobacterium tuberculosis 8666/2010 assessed as inhibition of mycobacterial growth measured after 14 to 21 days of incubation by Sulas semisynthetic medium based assay. The data set is classed as functional. The settings on record: time 14-21 day. An outline of the steps: as §4

Data set [10] relates to Pseudomonas aeruginosa. Description: Antibacterial activity against multidrug-resistant Pseudomonas aeruginosa A1245 assessed as inhibition of bacterial growth at 125 uM incubated for 24 to 48 hrs by microdilution broth method. The data set is classed as functional, organism-based. The settings on record: time 24-48 hrs.
The test system of data set [11] is Staphylococcus epidermidis. Description: Antibacterial activity against Staphylococcus epidermidis C1936 assessed as inhibition of bacterial growth at 125 uM incubated for 24 to 48 hrs by microdilution broth method. The data set is classed as functional, organism-based. The settings on record: time 24-48 hrs.
Data set [12] relates to Staphylococcus epidermidis. In words: Antibacterial activity against Staphylococcus epidermidis C1936 assessed as inhibition of bacterial growth incubated for 24 to 48 hrs by microdilution broth method. It counts as functional, organism-based. The settings on record: time 24-48 hrs. An outline of the steps: as §3
Data set [13] relates to HepG2. In words: Cytotoxicity against human HepG2 cells incubated for 24 hrs by MTT assay. The data set is classed as functional, cell-based. Particulars: HepG2, 24 h. An outline of the steps: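 HepG2 cells in DMEM with 10% FBS, seeded at 15 × 10³ cells/well and attached overnight. Exposed for 24 h to serial dilutions prepared from DMSO stocks, final DMSO ≤1%. Then given fresh medium with 0.5 mg/mL MTT for 1 h at 37 °C. Formazan dissolved in DMSO and read at 570 nm. IC50 from 4-parameter nonlinear regression; three independent experiments in triplicate, mean ± SD.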
In general terms: Tetrazolium assays rely on reduction of a dye to a coloured formazan, in cell work by metabolically active cells.

Data set [14] has as its system Klebsiella pneumoniae. In words: Antibacterial activity against ESBL negative Klebsiella pneumoniae C1950 assessed as inhibition of bacterial growth at 125 uM incubated for 24 to 48 hrs by microdilution broth method. It counts as functional, organism-based. Particulars: time 24-48 hrs.
Data set [15] has as its system Staphylococcus aureus. In words: Antibacterial activity against methicilin-resistant Staphylococcus aureus C1923 assessed as inhibition of bacterial growth at 125 uM incubated for 24 to 48 hrs by microdilution broth method. It counts as functional, organism-based. Particulars: time 24-48 hrs.
For data set [16], the system named is Klebsiella pneumoniae. Description: Antibacterial activity against ESBL positive Klebsiella pneumoniae C1914 assessed as inhibition of bacterial growth incubated for 24 to 48 hrs by microdilution broth method. It counts as functional, organism-based. Particulars: time 24-48 hrs. In short, it runs like this: as §3
Data set [17] has as its system Pseudomonas aeruginosa. Description: Antibacterial activity against multidrug-resistant Pseudomonas aeruginosa A1245 assessed as inhibition of bacterial growth incubated for 24 to 48 hrs by microdilution broth method. It counts as functional, organism-based. The settings on record: time 24-48 hrs. In short, it runs like this: as §1

On to `CCNc1nc(N2CCOCC2)nc2ncn(Cc3ccc4ccccc4c3)c12`, for which the result (in the data set on Escherichia coli; in the data set on Enterococcus faecium; in the data set on Staphylococcus aureus [3]; in the data set on Staphylococcus aureus [5]; in the data set on Pseudomonas aeruginosa [10]; in data set [11]) was inactive. The outcome (in data set [12]; in the data set on Klebsiella pneumoniae [14]; with Staphylococcus aureus [15]; in the data set on Klebsiella pneumoniae [16]; in the data set with Pseudomonas aeruginosa [17]) was inactive. The viability at 50 µM turned out to be 88% in the data set with H9c2 and 66.9% with HepG2 [2]. In addition, the MIC99 (as a rule, an inhibitory concentration at the 99% level, which refers to growth in some studies and to a panel of isolates in others) in data set [1] was found to be 1 µM (≈ 0.388 µg/mL); in [6], 4 µM (≈ 1.55 µg/mL); in data set [7] it was 2 µM (≈ 0.777 µg/mL); in [9] it was 2 µM (≈ 0.777 µg/mL). Also, the microsomal CLint at 3 µM in [4] stood at 27 µL/min/mg. Also, the IC50 (commonly the concentration that gives 50% inhibition) in the data set on HepG2 [8] is greater than 50 µM; in the data set with HepG2 [13] it was 63.9 µM.

Take `Nc1nc(N2CCOCC2)nc2ncn(Cc3ccc4ccccc4c3)c12`: the result (with Escherichia coli; in the data set with Enterococcus faecium; in the data set with Staphylococcus aureus [3]; in the data set with Staphylococcus aureus [5]; with Pseudomonas aeruginosa [10]; in data set [11]) was inactive. For the same compound, the result (in [12]; in the data set with Klebsiella pneumoniae [14]; with Staphylococcus aureus [15]; with Klebsiella pneumoniae [16]; in the data set on Pseudomonas aeruginosa [17]) was inactive. Further, the viability at 50 µM in the data set with H9c2 is 91.7%; in the data set on HepG2 [2] it was 77%. Besides, the MIC99 is 2 µM (≈ 0.721 µg/mL) in [1], 4 µM (≈ 1.44 µg/mL) in data set [6], 2 µM (≈ 0.721 µg/mL) in [7] and 4 µM (≈ 1.44 µg/mL) in data set [9]. In data set [4], the microsomal CLint at 3 µM turned out to be 16.8 µL/min/mg. Besides, the IC50 was greater than 50 µM with HepG2 [8] and greater than 125 µM in the data set on HepG2 [13].
